Converted amounts (≈) assume the structure as drawn. The source made the active and inactive calls. The calls are words filed in the database; no cut-off is given here.

We go through 19 compounds from ChEMBL document CHEMBL4177560, “Functional evaluation of synthetic flavonoids and chalcones for potential antiviral and anticancer properties” (Bioorg Med Chem Lett, 2017).

The test system of one experiment is Ishikawa. As to the kind of experiment: Inhibition of estradiol-induced proliferation in human Ishikawa cells after 72 hrs by Cell-titer-Glo assay. In kind it is functional, cell-based.
In a further experiment the test system is MCF7. As to the kind of experiment: Inhibition of estradiol-induced proliferation in human MCF7 cells after 72 hrs by Cell-titer-Glo assay. In kind it is functional, cell-based. To be noted: MCF7, 72 h.
A further experiment deals with MDA-MB-231. As to the kind of experiment: Inhibition of estradiol-induced proliferation in human MDA-MB-231 cells after 72 hrs by Cell-titer-Glo assay. In kind it is functional, cell-based. The following applies: MDA-MB-231, 72 h.
Experiment [1] concerns the target Serine/threonine-protein kinase mTOR (Homo sapiens) (UniProt P42345). As to the kind of experiment: Inhibition of mTOR signaling pathway in human Huh7.5 cells infected with FLAG-tagged HCV genotype 2a JFH-1 assessed as reduction in ratio of viral NS3 to cellular GAPDH protein level up to 50 uM after 72 hrs by Western blot analysis. In kind it is cell-based. In a few lines:
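Huh7.5 cells were infected with genotype 2a JFH1-FLAG and co-treated at up to 50 μM for 72 h. NS3 and GAPDH were read by Western blot, and the NS3:GAPDH ratio was expressed relative to DMSO-treated cells.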

The target is the same in experiment [2]. In words: Inhibition of mTOR signaling pathway in human GS5 cells infected with HCV genotype 1b assessed as reduction in ratio of viral NS3 to cellular GAPDH protein level at 10 uM after 72 hrs by Western blot analysis. In kind it is cell-based. Put shortly: (§1)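 SGR2a (genotype 2a) or GS5 (genotype 1b) replicon cells were treated for 72 h, either at a single 10 μM dose or at increasing concentrations. Extracted proteins were blotted for NS3 and GAPDH, and blots plus repeats were quantified densitometrically as NS3:GAPDH ratio versus DMSO control (100%).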

For experiment [3] the target is unchanged. As to the kind of experiment: Inhibition of mTOR signaling pathway (unknown origin) in sub-genomic replicon 2A cells assessed as reduction in ratio of viral NS3 to cellular GAPDH protein level at 10 uM after 72 hrs by Western blot analysis. Put shortly:
as §1
(In general: Replicon systems follow genome replication, usually without infectious particles.)

Experiment [4] has as its system Hepatitis C virus. In words: Antiviral activity against HCV genotype 2a infected in human Huh7.5 cells assessed as reduction in viral RNA level at 0.1 to 10 uM after 72 hrs by qPCR analysis. In kind it is functional, organism-based. The following applies: Hepacivirus hominis. A general note: Quantitative PCR measures a nucleic acid by following its amplification.

For experiment [5], the target named is Serine/threonine-protein kinase mTOR (Homo sapiens) (UniProt P42345). In words: Inhibition of mTOR signaling pathway (unknown origin) in sub-genomic replicon 2A cells assessed as reduction in ratio of viral NS3 to cellular GAPDH protein level at 5 uM after 72 hrs by Western blot analysis relative to control. In a few lines: as §1
Experiment [6] shares this target. As to the kind of experiment: Inhibition of mTOR signaling pathway (unknown origin) in sub-genomic replicon 2A cells assessed as reduction in ratio of viral NS3 to cellular GAPDH protein level at 0.5 to 1 uM after 72 hrs by Western blot analysis relative to control. Put shortly: as §1
The target is the same in experiment [7]. In words: Inhibition of mTOR signaling pathway (unknown origin) in sub-genomic replicon 2A cells assessed as reduction in ratio of phosphorylated rps6 protein level to rps6 protein level after 72 hrs by Western blot analysis. In a few lines:
(§2)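 SGR2a replicon cells were incubated with increasing compound concentrations for 72 h. Western blots were run for total rps6, phospho-rps6, phospho-S6K1 and GAPDH, and blots plus repeats were quantified as p-rps6 relative to GAPDH or to total rps6.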

The test system of experiment [8] is Hepatitis C virus. In words: Antiviral activity against HCV genotype 1b infected in human GS5 cells assessed as reduction in viral RNA level at 0.1 to 10 uM after 72 hrs by qPCR analysis. In kind it is functional, organism-based. The following applies: Hepacivirus hominis. In a few lines:
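GS5 genotype 1b replicon cells were treated for 72 h across 0.1–10 μM. Total RNA was extracted, and HCV RNA and GAPDH mRNA were quantified by qPCR with HCV-specific primers.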

Experiment [9] addresses Serine/threonine-protein kinase mTOR (Homo sapiens) (UniProt P42345). In words: Inhibition of mTOR signaling pathway (unknown origin) in human GS5 cells infected with HCV genotype 1b assessed as reduction in ratio of viral NS3 to cellular GAPDH protein level at 5 uM after 72 hrs by Western blot analysis relative to control. In kind it is cell-based. Put shortly:
as §1
(In general: In western blotting, separated proteins are transferred to a membrane and probed.)

For experiment [10] the target is unchanged. As to the kind of experiment: Inhibition of mTOR signaling pathway (unknown origin) in human GS5 cells infected with HCV genotype 1b assessed as reduction in ratio of viral NS3 to cellular GAPDH protein level at 0.5 to 1 uM after 72 hrs by Western blot analysis relative to control. In kind it is cell-based. Put shortly: as §1
Experiment [11] has as its system Hepatitis C virus. In words: Antiviral activity against HCV genotype 2a infected in human Huh7.5 cells electroporated with viral RNA assessed as […] reduction in ratio of viral NS3 to cellular GAPDH protein level up to 50 uM after 72 hrs by Western blot analysis. The following applies: Hepacivirus hominis.
The target in experiment [12] is Serine/threonine-protein kinase mTOR (Homo sapiens) (UniProt P42345). As to the kind of experiment: Inhibition of mTOR signaling pathway (unknown origin) in sub-genomic replicon 2A cells assessed as reduction in ratio of phosphorylated rps6 protein level to rps6 protein level at 0.5 to 10 uM after 72 hrs by Western blot analysis relative to control. Put shortly: as §2

Experiment [13] shares this target. In words: Inhibition of mTOR signaling pathway (unknown origin) in sub-genomic replicon 2A cells assessed as reduction in ratio of phosphorylated S6K1 protein level at 0.1 uM after 72 hrs by Western blot analysis. Put shortly:
as §2

The target is the same in experiment [14]. As to the kind of experiment: Inhibition of mTOR signaling pathway in human Huh7.5 cells assessed as reduction in rps6 protein levels at 0.5 to 10 uM after 72 hrs by Western blot analysis. In kind it is cell-based. In a few lines: (§3)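 Naïve, HCV-free Huh7.5 cells were incubated with increasing compound concentrations. Western blot analysis covered phospho-rps6, total rps6, S6K1 and actin.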

For experiment [15] the target is unchanged. As to the kind of experiment: Inhibition of mTOR signaling pathway in human Huh7.5 cells assessed as reduction in S6K1 levels at 0.5 to 10 uM after 72 hrs by Western blot analysis. In kind it is cell-based. In a few lines:
as §3

In general, IC50 refers to the midpoint of a concentration-inhibition curve. Read a high IC50 as weaker potency in that assay. Take `Cl.O=C(c1ccc(OCCN2CCCCC2)cc1)c1c(-c2ccc(O)cc2)sc2cc(O)ccc12` [RALOXIFENE HYDROCHLORIDE]: the IC50 came out at 10.5 µg/mL in the experiment on Ishikawa, 0.98 µg/mL in the experiment with MCF7 and 11.2 µg/mL in the experiment with MDA-MB-231.
What is called inhibition is the share of the control response that was lost under treatment. As to `COc1ccc(-c2cc(=O)c3cc(Br)cc(Br)c3o2)cc1OC`, the inhibition entry in experiment [1] was “inactive”.
For `COc1cc(OC)c(C(=O)C#Cc2cc(OC)c(OC)c(OC)c2)c(O)c1C`, the inhibition entry in experiment [2], in experiment [1] and in experiment [3] was “Active” throughout.
On to `COc1cc(C#CC(=O)c2cc(Cl)cc(Cl)c2O)cc(OC)c1OC`, for which the inhibition entry in experiment [2], in experiment [1] and in [3] was “Active” each time.
For the compound `COc1ccc(-c2oc3c(Br)cc(Br)cc3c(=O)c2O)cc1OC`, in experiment [1], the inhibition result was “inactive”.
`CC/C(=C(\c1ccc(O)cc1)c1ccc(OCCN(C)C)cc1)c1ccccc1` [AFIMOXIFENE] registered an IC50 with MCF7 of 0.95 µg/mL (≈ 2.45 µM).
On to `COc1cc(-c2oc3c(Br)cc(Br)cc3c(=O)c2O)cc(OC)c1OC`, for which the inhibition result in experiment [1] was “inactive”.
Regarding `COc1cc(O)c(C(=O)C#Cc2cc(OC)c(OC)c(OC)c2)c(OC)c1`, the inhibition result in experiment [2], in experiment [1], in experiment [3] and in experiment [7] was “Active” in each case. In the experiment with Hepatitis C virus [4], the outcome was Active. The inhibition in [5] and in experiment [9] was 50% each time. For the same compound, the inhibition result in [6] and in experiment [10] was “inactive” throughout. The outcome in the experiment on Hepatitis C virus [8] and in the experiment with Hepatitis C virus [11] was inactive.
Take `COc1cc(-c2oc3c(Cl)cc(Cl)cc3c(=O)c2O)cc(OC)c1OC`: the inhibition result in experiment [1] was “inactive”.
The same measure, in the same setting: in the case of `COc1cc(-c2oc3c([N+](=O)[O-])cc(C)cc3c(=O)c2O)cc(OC)c1OC` it was “inactive”; in that of `COc1cc(-c2cc(=O)c3cc(Cl)cc(Cl)c3o2)cc(OC)c1OC`, “inactive”.
As to `COc1ccc(C#CC(=O)c2cc(Cl)cc(Cl)c2O)cc1OC`, the inhibition entry in experiment [2], in experiment [1], in experiment [3], in experiment [5] and in experiment [9] was “Active” each time. For the same compound, the inhibition entry in experiment [6] and in experiment [10] was “inactive” throughout. Further, the figures for the IC50 with Ishikawa, in the experiment on MCF7 and with MDA-MB-231 were 5.85 µg/mL (≈ 16.7 µM), 3.3 µg/mL (≈ 9.4 µM) and 1.98 µg/mL (≈ 5.64 µM), respectively. The outcome with Hepatitis C virus [11] was inactive.
For the compound `COc1ccc(C#CC(=O)c2cc(C)cc([N+](=O)[O-])c2O)cc1OC`, the inhibition result in [2], in [1] and in experiment [3] was “Active” in each case. For the same compound, the IC50 in the experiment on Ishikawa is 1.43 µg/mL (≈ 4.19 µM); in the experiment on MCF7, 2.24 µg/mL (≈ 6.56 µM); with MDA-MB-231, 0.99 µg/mL (≈ 2.9 µM). In the experiment with Hepatitis C virus [11], the outcome was inactive.
In the case of `COc1ccc(-c2oc3c([N+](=O)[O-])cc(C)cc3c(=O)c2O)cc1OC`, the inhibition entry in experiment [1] was “inactive”. In addition, the IC50 with Ishikawa, in the experiment with MCF7 and in the experiment on MDA-MB-231 was > 35.7 µg/mL each time.
In the case of `COc1ccc(C#CC(=O)c2cc(Br)cc(Br)c2O)cc1OC`, the inhibition result in [2], in [1], in [3], in [13], in experiment [14] and in experiment [15] was “Active” throughout. Moreover, the result in the experiment on Hepatitis C virus [4] was Active. For the same compound, the inhibition in experiment [5], in experiment [12] and in experiment [9] was 50% each time. The inhibition entry in experiment [6] and in [10] was “inactive” throughout. Moreover, in the experiment on Hepatitis C virus [11], the result was inactive.
Consider `CCCCCc1c(OC)cc(OC)c(C(=O)C#Cc2cc(OC)c(OC)c(OC)c2)c1O`, for which the inhibition result in experiment [2] and in [3] was “Active” throughout. Besides, the inhibition entry in [1] is “inactive”.
As for `COc1ccc(-c2oc3c(Cl)cc(Cl)cc3c(=O)c2O)cc1OC`, in experiment [1], the inhibition result is “inactive”. Also, the IC50 in the experiment on Ishikawa, in the experiment with MCF7 and in the experiment on MDA-MB-231 was > 36.7 µg/mL in each case.
In the case of `COc1ccc(-c2cc(=O)c3cc(C)cc([N+](=O)[O-])c3o2)cc1OC`, in experiment [1], the inhibition entry was “inactive”.
On the same count and under the same terms, in the case of `COc1cc(-c2cc(=O)c3cc(C)cc([N+](=O)[O-])c3o2)cc(OC)c1OC` it was “inactive”.
